Assay results as given in ChEMBL document CHEMBL1134945, “Synthesis and structure-activity relationships of aminoalkylazetidines as ORL1 receptor ligands” (Bioorg Med Chem Lett, 2002).
pKi: −log10 of the molar value.

Key:
[1] = target: Mu-type opioid receptor (Homo sapiens, UniProt P35372); assay: Binding affinity at human opioid receptor mu 1 was determined by using [3H]diprenorphine radioligand in CHO cell membranes at a concentration of 0.12 nM
Summary of the method: (§1)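 Ki from competition binding with [3H]diprenorphine on membranes of CHO cells expressing the respective human opioid receptor; means of 2–3 independent determinations.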

[2] = target: T1, Delta-type opioid receptor (Homo sapiens, UniProt P41143); assay: Binding affinity at human opioid receptor delta 1 was determined by using [3H]diprenorphine radioligand in CHO cell membranes at a concentration of 0.8 nM; summary of the method: as §1
T1 sequence (P41143 whole entry): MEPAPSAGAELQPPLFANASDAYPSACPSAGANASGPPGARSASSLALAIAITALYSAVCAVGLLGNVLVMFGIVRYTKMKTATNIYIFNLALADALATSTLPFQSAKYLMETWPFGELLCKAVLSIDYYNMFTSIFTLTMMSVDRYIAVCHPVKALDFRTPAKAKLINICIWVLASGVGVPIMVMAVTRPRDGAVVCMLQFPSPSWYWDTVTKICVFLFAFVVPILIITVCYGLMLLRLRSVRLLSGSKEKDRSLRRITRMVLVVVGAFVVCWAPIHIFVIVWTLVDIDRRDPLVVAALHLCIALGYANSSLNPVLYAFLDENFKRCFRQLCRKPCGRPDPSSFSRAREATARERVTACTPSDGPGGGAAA

[3] = target: T2, Nociceptin receptor (Homo sapiens, UniProt P41146); assay: Functional [35S]GTP-gamma-S, binding for human ORL1 receptor carried out in CHO cell membranes.; format: cell-based; details: filed as agonist
T2 sequence (P41146 whole entry): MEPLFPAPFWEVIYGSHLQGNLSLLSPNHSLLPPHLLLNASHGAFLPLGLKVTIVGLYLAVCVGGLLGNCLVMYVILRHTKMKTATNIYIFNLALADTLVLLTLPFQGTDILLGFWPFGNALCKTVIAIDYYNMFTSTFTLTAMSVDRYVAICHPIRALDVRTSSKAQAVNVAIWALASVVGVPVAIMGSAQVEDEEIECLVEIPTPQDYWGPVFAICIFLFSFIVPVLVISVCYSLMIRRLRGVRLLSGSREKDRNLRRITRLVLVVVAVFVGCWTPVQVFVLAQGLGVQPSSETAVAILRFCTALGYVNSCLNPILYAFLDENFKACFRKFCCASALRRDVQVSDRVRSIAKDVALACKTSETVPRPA
Summary of the method: (§2)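 [35S]GTPγS binding on membranes of CHO cells expressing human ORL1, 1 h incubation before assay start. Agonist: raises [35S]GTPγS binding. Antagonist: no effect on basal binding but blocks the Nociceptin-induced rise.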

[4] = target: T2, Nociceptin receptor; assay: Binding affinity at human ORL1 receptor was determined by using [125I]nociceptin radioligand in Chinese hamster ovary (CHO) cell membranes at a concentration of 23 pM
Summary of the method: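 Competition binding against [125I]Nociceptin on membranes of CHO cells expressing human ORL1; Ki derived; means of 2–3 independent determinations.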

[5] = target: Kappa-type opioid receptor (Homo sapiens, UniProt P41145); assay: Binding affinity at human opioid receptor kappa 1 was determined by using [3H]diprenorphine radioligand in CHO cell membranes at a concentration of 0.31 nM; summary of the method: as §1
Kappa-type opioid receptor, sequence (P41145 whole entry): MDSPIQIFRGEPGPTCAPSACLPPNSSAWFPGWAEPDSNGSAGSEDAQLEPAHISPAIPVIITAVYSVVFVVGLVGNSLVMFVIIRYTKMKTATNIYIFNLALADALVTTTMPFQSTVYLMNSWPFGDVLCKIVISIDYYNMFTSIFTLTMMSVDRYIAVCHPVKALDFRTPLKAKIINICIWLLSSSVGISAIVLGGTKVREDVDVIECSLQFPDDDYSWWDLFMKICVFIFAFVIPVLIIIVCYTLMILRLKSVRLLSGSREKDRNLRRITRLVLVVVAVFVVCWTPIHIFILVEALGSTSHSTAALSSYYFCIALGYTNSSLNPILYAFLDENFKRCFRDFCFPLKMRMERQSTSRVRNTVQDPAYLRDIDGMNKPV

[6] = target: T2, Nociceptin receptor; assay: Concentration of compound that inhibits the binding of human ORL1 receptor in CHO cell membranes in the presence of [125I]nociceptin radioligand at a concentration of 10 uM
[7] = target: T2, Nociceptin receptor; assay: Compound was evaluated for functional [35S]GTP-gamma-S, binding for human ORL1 receptor carried out in CHO cell membranes; Compound acts as Agonist; format: cell-based; details: filed as agonist; summary of the method: as §2
[8] = target: T2, Nociceptin receptor; assay: Compound was evaluated for functional [35S]GTP-gamma-S, binding for human ORL1 receptor carried out in CHO cell membranes; Compound acts as Antagonist; format: cell-based; details: filed as antagonist; summary of the method: as §2
[9] = target: T1, Delta-type opioid receptor; assay: Binding affinity at human Opioid receptor delta 1 was determined by using [3H]diprenorphine radioligand in CHO cell membranes at a concentration of 0.8 nM; summary of the method: as §1

Mu-type opioid receptor, sequence (P35372 whole entry): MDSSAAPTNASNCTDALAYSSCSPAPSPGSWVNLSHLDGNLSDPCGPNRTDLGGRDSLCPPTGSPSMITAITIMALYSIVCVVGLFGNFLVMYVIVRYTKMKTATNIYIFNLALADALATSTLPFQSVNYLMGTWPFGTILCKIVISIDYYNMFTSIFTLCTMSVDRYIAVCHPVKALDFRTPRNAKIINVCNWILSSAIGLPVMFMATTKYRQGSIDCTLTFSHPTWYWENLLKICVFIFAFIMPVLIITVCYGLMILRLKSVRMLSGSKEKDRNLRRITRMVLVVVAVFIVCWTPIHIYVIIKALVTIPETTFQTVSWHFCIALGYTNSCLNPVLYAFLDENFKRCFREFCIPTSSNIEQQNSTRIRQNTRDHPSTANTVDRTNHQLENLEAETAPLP

Row | SMILES | pKi [1] | pKi [2] | Activity [3] | pKi [4] | pKi [5] | inhibition [6] [%] | Activity [7] | Activity [8] | pKi [9]
1 | N[C@H](c1cccc(Cl)c1)[C@@H]1CCN1C(c1cccc(F)c1)c1cccc(F)c1 | 5.36 | 5.32 | Agonist | 7.19 | 5.45 |  |  |  | 
2 | CCCCCC(c1ccccc1)N1CC[C@H]1[C@H](N)c1cccc(Cl)c1 (stereo not given in full) | 5.71 | 5.22 |  | 7.47 | 5.52 |  |  |  | 
3 | CCCCC(CCCC)N1CC[C@H]1[C@@H](N)c1cccc(Cl)c1 | 5.01 | 4.50 |  | 5.87 | 5.37 |  |  |  | 
4 | CCCC(c1ccccc1)N1CC[C@H]1[C@H](N)c1cccc(Cl)c1 (stereo not given in full) | 5.22 | 4.78 | Agonist | 7.10 | 5.14 |  |  |  | 
5 | CC(c1ccccc1)N1CC[C@H]1[C@@H](N)c1cccc(Cl)c1 (stereo not given in full) | 4.97 | 4.41 |  | 5.97 | 5.39 |  |  |  | 
6 | N[C@H](c1cccc(Cl)c1)[C@@H]1CCN1C(c1ccc(Cl)cc1)c1ccc(Cl)cc1 | 5.46 | 5.30 |  | 5.49 | 5.49 |  |  |  | 
7 | CCCCC(c1cc(F)cc(F)c1)N1CC[C@H]1[C@@H](N)c1cccc(Cl)c1 (stereo not given in full) | 5.26 | 5.03 |  | 6.46 | 5.19 |  |  |  | 
8 | Cc1ccc(C(c2ccc(C)cc2)N2CC[C@H]2[C@H](N)c2cccc(Cl)c2)cc1 | 6.10 | 5.30 |  | 5.95 | 5.73 |  |  |  | 
9 | CCCCCC(c1ccccc1)N1CC[C@H]1[C@@H](N)c1cccc(Cl)c1 (stereo not given in full) | 5.67 | 5.12 |  | 6.11 | 5.41 |  |  |  | 
10 | CCCCC(c1ccccc1)N1CC[C@H]1[C@H](N)c1cccc(Cl)c1 (stereo not given in full) | 5.74 | 5.09 | Agonist | 7.52 | 5.46 |  |  |  | 
11 | CCCCC(c1ccccc1)N1CC[C@H]1[C@@H](N)c1cccc(Cl)c1 (stereo not given in full) | 5.65 | 5.05 |  | 6.13 | 5.43 |  |  |  | 
12 | N[C@H](c1cccc(C(F)(F)F)c1)[C@H]1CCN1C(c1ccccc1)c1ccccc1 | 6.29 | 5.48 | Agonist | 7.85 | 6.19 |  |  |  | 
13 | N[C@@H](c1ccc(Oc2ccccc2)cc1)[C@@H]1CCN1C(c1ccccc1)c1ccccc1 | 5.27 | 5.11 |  | 5.14 | 5.56 |  |  |  | 
14 | Cc1cccc([C@H](N)[C@@H]2CCN2C(c2ccccc2)c2ccccc2)c1 |  |  |  |  |  | 3 |  |  | 
15 | N[C@@H](c1cccc(C(F)(F)F)c1)[C@@H]1CCN1C(c1ccccc1)c1ccccc1 (stereo in doubt; (+\-)-1) [listing 1 of 2 here] | 5.71 | 5.22 |  | 7.51 | 5.79 |  |  |  | 
16 | N[C@@H](c1cccc(F)c1)[C@@H]1CCN1C(c1ccccc1)c1ccccc1 | 5.75 | 5.53 | Agonist | 6.72 | 6.00 |  |  |  | 
17 | CCCCC(c1cc(F)cc(F)c1)N1CC[C@H]1[C@H](N)c1cccc(Cl)c1 (stereo not given in full) | 5.40 | 4.95 |  | 7.31 | 5.37 |  | Agonist |  | 
18 | Cc1ccc([C@H](N)[C@@H]2CCN2C(c2ccccc2)c2ccccc2)cc1F | 6.82 | 6.20 | Agonist | 7.24 | 6.82 |  |  |  | 
19 | COc1cccc([C@H](N)[C@@H]2CCN2C(c2ccccc2)c2ccccc2)c1 |  |  |  |  |  | 45 |  |  | 

Row | SMILES | pKi [1] | pKi [2] | Activity [3] | pKi [4] | pKi [5] | inhibition [6] [%] | Activity [7] | Activity [8] | pKi [9]
20 | Cc1ccc([C@H](N)[C@@H]2CCN2C(c2ccccc2)c2ccccc2)cc1 | 6.31 | 5.73 |  | 7.03 | 6.18 |  |  |  | 
21 | CCC(c1ccccc1)N1CC[C@H]1[C@@H](N)c1cccc(Cl)c1 (stereo not given in full) | 5.09 | 4.65 |  | 6.24 | 4.88 |  |  |  | 
22 | CCCCC(c1cccc(F)c1)N1CC[C@H]1[C@@H](N)c1cccc(Cl)c1 (stereo not given in full) | 5.33 | 4.91 |  | 6.17 | 5.38 |  |  |  | 
23 | N[C@@H](c1cccc(C(F)(F)F)c1)[C@@H]1CCN1C(c1ccccc1)c1ccccc1 (stereo in doubt; (+)-1a) [listing 1 of 2 here] | 5.22 | 4.96 |  | 6.63 | 5.45 |  |  |  | 
24 | CCCC(c1ccccc1)N1CC[C@H]1[C@@H](N)c1cccc(Cl)c1 (stereo not given in full) | 5.38 | 5.00 |  | 6.44 | 5.53 |  |  |  | 
25 | N[C@H](c1cccc(Cl)c1)[C@@H]1CCN1C(c1ccc(F)cc1)c1ccc(F)cc1 | 5.66 | 5.13 |  | 6.16 | 5.65 |  |  |  | 
26 | N[C@@H](c1ccc(Cl)cc1)[C@@H]1CCN1C(c1ccccc1)c1ccccc1 | 6.23 | 5.84 | Agonist | 6.82 | 6.22 |  |  |  | 
27 | N[C@H](c1cccc(Cl)c1)[C@@H]1CCN1C(c1cccc(C(F)(F)F)c1)c1cccc(C(F)(F)F)c1 |  |  |  | 5.59 |  |  |  |  | 
28 | N[C@@H](c1cccc(C(F)(F)F)c1)[C@@H]1CCN1C(c1ccccc1)c1ccccc1 (stereo in doubt; (+\-)-1) [listing 2 of 2 here] |  |  | Agonist |  |  |  |  |  | 
29 | N[C@H](c1cccc(Cl)c1)[C@@H]1CCN1C(c1cccc(Cl)c1)c1cccc(Cl)c1 | 5.15 | 5.57 | Agonist | 6.38 | 5.22 |  |  |  | 
30 | N[C@@H](c1cccc(Cl)c1)[C@@H]1CCN1C(c1ccccc1)c1ccccc1 | 5.78 | 5.08 |  | 7.43 | 5.91 |  |  |  | 
31 | N[C@H](c1cccc(Cl)c1)[C@@H]1CCN1C(c1ccc(Br)cc1)c1ccc(Br)cc1 | 5.60 | 5.30 |  | 5.60 | 5.83 |  |  |  | 
32 | CCCCCCC(c1ccccc1)N1CC[C@H]1[C@H](N)c1cccc(Cl)c1 (stereo not given in full) | 5.83 |  |  | 6.73 | 5.54 |  |  | Antagonist | 5.41
33 | N[C@@H](c1cccc(C(F)(F)F)c1)[C@@H]1CCN1C(c1ccccc1)c1ccccc1 (stereo in doubt; (+)-1a) [listing 2 of 2 here] |  |  | Agonist |  |  |  |  |  | 
34 | CCCCC(c1cccc(F)c1)N1CC[C@H]1[C@H](N)c1cccc(Cl)c1 (stereo not given in full) | 5.80 | 5.06 | Agonist | 7.59 | 5.67 |  |  |  | 
35 | N[C@@H](c1cc(F)cc(F)c1)[C@@H]1CCN1C(c1ccccc1)c1ccccc1 | 5.37 | 5.02 | Agonist | 6.98 | 5.40 |  |  |  | 
36 | CCC(c1ccccc1)N1CC[C@H]1[C@H](N)c1cccc(Cl)c1 (stereo not given in full) | 5.14 | 4.65 | Agonist | 7.03 | 5.11 |  |  |  | 
37 | CCCCCCC(c1ccccc1)N1CC[C@H]1[C@@H](N)c1cccc(Cl)c1 (stereo not given in full) | 5.80 | 5.30 |  | 5.99 | 5.71 |  |  |  | 
38 | COc1ccc([C@H](N)[C@@H]2CCN2C(c2ccccc2)c2ccccc2)cc1 | 6.06 | 5.53 |  | 6.70 | 5.87 |  |  |  | 
